Bioassay records as filed in PubChem.
Only some compounds are listed: those with a hit (about 3.1% of all), similar ones and a draw of the others.
PP1 counter – blocks human PP1-alpha phosphatase, a PP5 counter-screen; P62136; purified PP1alpha, OMFP fluorescence; inhibition, % at 6.7 µM; 320,000 compounds, 0.9% hits; AID 2235;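 active means inhibition above the mean inhibition of all tested compounds plus 3 SD, computed separately for each screening campaign, cut at about 15% in these data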
Myeloid diff MLP – promotes myeloid progenitor differentiation | ER-HoxA9 myeloid progenitors, lysozyme-GFP differentiation, flow cytometry | calls only at 10 µM | 360,000 compounds, 1% hits | AID 624256;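 active means normalized GFP-positive differentiation at or above the plate's own cutoff, the solvent-only control mean plus 3 SD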;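 further: cells exposed to compound for four days before flow analysis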
CTSL1 counter – counter-screen for PFM18AAP inhibitors: inhibitors of F. hepatica cathepsin L1. recombinant F. hepatica cathepsin L1, Z-Leu-Arg-MCA fluorescence. inhibition, % at 5.96 µM. 300,000 compounds, 0.49% hits;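 active means inhibition above the mean of all tested compounds plus 3 SD, set per screening campaign, cut at about 17% in these data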;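 further: 0% = plate median of test compound wells and 100% = 1 µM Z-Phe-Ala-diazomethylketone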
NadD inh – NadD (S. aureus) enzyme inhibition; purified NadD enzyme, colorimetric absorbance read-out; inhibition, % at 20 µM; 360,000 compounds, 0.78% hits; AID 602399; in the data active means inhibition above about 26%
HCV core dimer – HCV core protein dimerization inhibition; TR-FRET GST/Flag-core106 dimerization, 1536-well; inhibition, % at 5 µM; 300,000 compounds, 0.33% hits; AID 1899;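 active means inhibition above the mean of all tested compounds plus 3 SD, set per screening campaign, cut at about 45% in these data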
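Assay system: Tagged HCV core106 pair (GST and Flag) | Buffer or medium: KF-containing HEPES buffer, pH 7.45, DTT, CHAPS, BSA | Also added: Eu donor and XL665 acceptor anti-tag antibodies | Dosing: One concentration, 5 µM, in 0.5% DMSO | Timing: 4 h at 22.5 °C | Technique: TR-FRET 671 and 617 nm emission | Repeats: Singlicate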
PP5 inh – inhibitors of human protein phosphatase 5 (PP5); P53041; purified PP5c, OMFP substrate fluorescence; inhibition, % at 6.7 µM; 320,000 compounds, 0.18% hits; AID 1987;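 active means inhibition above the campaign's mean inhibition across all tested compounds plus 3 SD, cut at about 9.5% in these data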;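 further: 0% = DMSO only and 100% = 100 µM cantharidin control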
Target sequence (P53041 whole entry, looked up): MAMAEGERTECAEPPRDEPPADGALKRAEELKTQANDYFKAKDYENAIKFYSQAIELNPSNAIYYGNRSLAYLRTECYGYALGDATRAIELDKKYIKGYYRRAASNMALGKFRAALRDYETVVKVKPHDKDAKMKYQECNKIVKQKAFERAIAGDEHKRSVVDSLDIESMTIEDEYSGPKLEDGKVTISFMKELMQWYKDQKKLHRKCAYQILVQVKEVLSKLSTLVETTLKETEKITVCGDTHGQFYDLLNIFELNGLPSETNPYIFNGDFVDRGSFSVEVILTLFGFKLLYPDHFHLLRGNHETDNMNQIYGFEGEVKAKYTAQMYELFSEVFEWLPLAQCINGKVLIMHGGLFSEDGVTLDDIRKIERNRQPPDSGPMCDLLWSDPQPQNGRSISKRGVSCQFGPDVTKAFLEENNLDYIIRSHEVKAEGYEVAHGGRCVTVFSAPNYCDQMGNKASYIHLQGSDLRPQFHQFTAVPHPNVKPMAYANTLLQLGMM
Myeloid diff – compounds promoting myeloid differentiation. ER-HoxA9 myeloid progenitors, GFP/Mac1 double-positive flow. calls only. 2,300 compounds, 2% hits. shares compounds with Myeloid diff MLP;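 active means share of green or green-and-red cells above 9 and 9% in run 1 or 4 and 3% in run 2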
GFP autofluor – flagged as fluorescent in myeloid differentiation counter-screen; shares compounds with Myeloid diff MLP; ER-HoxA9 myeloid progenitors, no estrogen, GFP autofluorescence flow cytometry; vehicle wells 0%, positive control 100%; fluorescence response, % (test concentration not listed); 2,300 compounds, 7.4% hits; AID 651707;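 active means over 5% cells positive for green fluorescent reporter, or over 2% positive for both it and APC stain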;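 further: range taken on the double positive population between DMSO and positive control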
* hit, by the source's call.

How did CC(C)CNC(=O)c1ccccc1-c1ccccc1C(=O)O do in these assays?
PP1 counter: -5; Myeloid diff MLP: inactive; CTSL1 counter: 2; NadD inh: 1; HCV core dimer: -2; PP5 inh: 0; Myeloid diff: inactive; GFP autofluor: 1

Results for COc1cc(O)oc1C=Nc1ccccc1 ?
PP1 counter: -3; Myeloid diff MLP: active; CTSL1 counter: -5; NadD inh: -2; HCV core dimer: -9; PP5 inh: 2; Myeloid diff: inactive; GFP autofluor: 0

How did Cc1nc2ccc(S(=O)(=O)NCC(=O)N3CCC(N4CCCCC4)CC3)cc2s1 do in these assays?
PP1 counter: -1; Myeloid diff MLP: inactive; CTSL1 counter: 0; NadD inh: -3; HCV core dimer: -1; PP5 inh: -2

What do the screens show for `CC/C(=N\NC(=O)Cc1ccc(Br)cc1)c1cccs1`?
Myeloid diff MLP: inactive; NadD inh: -5

What do the screens show for `CCCCc1ccc(-c2csc(/C(C#N)=C\c3ccc(C)o3)n2)cc1`?
PP1 counter: 0; Myeloid diff MLP: inactive; CTSL1 counter: 3; NadD inh: 11; HCV core dimer: -4; PP5 inh: 0

How did O=C(c1ccc([N+](=O)[O-])o1)N1CCN(c2nc3ccc(F)cc3s2)CC1 do in these assays?
PP1 counter: -4; Myeloid diff MLP: inactive; CTSL1 counter: 4; NadD inh: 0; HCV core dimer: 0; PP5 inh: 2; Myeloid diff: inactive; GFP autofluor: 0

Results for CN1C(=O)N2CN(C3CCCCC3)CN3C(=O)N(C)C1C23 (stereo not drawn) ?
PP1 counter: 1; Myeloid diff MLP: inactive; CTSL1 counter: -1; NadD inh: 4; HCV core dimer: -4; PP5 inh: 1; Myeloid diff: inactive; GFP autofluor: 0

How did Cn1cc(CN2CCC(n3nccc3NC(=O)C3CCCC3)CC2)cn1 do in these assays?
Myeloid diff MLP: inactive; NadD inh: 4

Results for O=C(CNC(=O)c1ccc(Br)o1)Nc1ccc(N2CCCCCC2)cc1 ?
Myeloid diff MLP: active; NadD inh: -1; Myeloid diff: inactive; GFP autofluor: 0

How did COC(=O)c1ccccc1N1C(=O)C2C(C1=O)C1C=CC2C12CC2 (stereo not drawn) do in these assays?
PP1 counter: 2; Myeloid diff MLP: active; CTSL1 counter: -2; NadD inh: -5; HCV core dimer: 0; PP5 inh: 5; Myeloid diff: inactive; GFP autofluor: 94*

Results for CC(OC(=O)CN1C(=O)NC2(CCCC2)C1=O)c1ccc(F)cc1 (stereo not drawn) ?
PP1 counter: 9; Myeloid diff MLP: inactive; NadD inh: 4; PP5 inh: 1

Results for CC1C(=O)N(Cc2cn(CCC3OCCCO3)nn2)CCS(=O)(=O)N1Cc1ccc(-c2ccccc2)cc1 (stereo not drawn) ?
Myeloid diff MLP: active; NadD inh: 2; Myeloid diff: inactive; GFP autofluor: 0

Results for Cc1ccc(C(=O)OCC(=O)c2c[nH]c3ccccc23)cc1NC(=O)c1ccco1 ?
PP1 counter: -2; Myeloid diff MLP: inactive; CTSL1 counter: -4; NadD inh: -1; HCV core dimer: 24; PP5 inh: 4; Myeloid diff: inactive; GFP autofluor: 0

Results for Cc1ccc(Oc2ccc(Cl)cc2NC(=O)c2cnccn2)cc1 ?
PP1 counter: 0; Myeloid diff MLP: active; CTSL1 counter: -2; NadD inh: -4; HCV core dimer: -2; PP5 inh: 1; Myeloid diff: inactive; GFP autofluor: 0

How did O=C(NC(=S)Nc1ccc(Cc2ccncc2)cc1)c1ccccc1 do in these assays?
PP1 counter: 0; Myeloid diff MLP: active; CTSL1 counter: -1; NadD inh: -4; HCV core dimer: 2; PP5 inh: 2; Myeloid diff: inactive; GFP autofluor: 5.4*

What do the screens show for `O=C(O)c1cc(NC(=O)C2CCCO2)cc(NC(=O)C2CCCO2)c1` (stereo not drawn)?
PP1 counter: -3; Myeloid diff MLP: active; CTSL1 counter: -2; NadD inh: 1; HCV core dimer: -5; PP5 inh: 0; Myeloid diff: inactive; GFP autofluor: 0

Results for Cc1ccc(S(=O)(=O)NCCNC(=O)c2ccccc2)cc1 ?
PP1 counter: -1; Myeloid diff MLP: inactive; CTSL1 counter: 2; NadD inh: -4; HCV core dimer: -3; PP5 inh: 0

What do the screens show for `O=C(NCC1CCCCC1)C12CN(Cc3ccccc3)CC1C(c1cccc([N+](=O)[O-])c1)=NO2` (stereo not drawn)?
PP1 counter: 6; Myeloid diff MLP: active; CTSL1 counter: 4; NadD inh: 9; HCV core dimer: 14; PP5 inh: 4; Myeloid diff: inactive; GFP autofluor: 0

Results for O=C(CCN1C(=O)c2ccccc2S1(=O)=O)Nc1ccc2c(c1)OCCO2 ?
PP1 counter: 2; Myeloid diff MLP: inactive; CTSL1 counter: -1; NadD inh: -3; HCV core dimer: -10; PP5 inh: 1; Myeloid diff: inactive; GFP autofluor: 0

What do the screens show for `NNC(=O)c1ccc(COc2ccc(Br)cc2)o1`?
PP1 counter: -1; Myeloid diff MLP: inactive; CTSL1 counter: 1; NadD inh: 0; HCV core dimer: -11; PP5 inh: 5; Myeloid diff: inactive; GFP autofluor: 0

What do the screens show for `O=C(c1cc(-c2ccc(Cl)cc2)n(-c2ccc(Cl)c(Cl)c2)n1)N1CCOCC1`?
PP1 counter: -1; Myeloid diff MLP: inactive; CTSL1 counter: 6; NadD inh: -6; HCV core dimer: 12; PP5 inh: 1

Results for Cc1ccc(S(=O)(=O)N2CCN(C(=O)N3CCCCC3)CC2)c(C)c1 ?
Myeloid diff MLP: inactive; NadD inh: -6

Results for Nc1ccn([C@@H]2O[C@H](CNC(=O)[C@@H](Cc3cccnc3)NC=O)[C@@H](O)[C@H]2O)c(=O)n1 ?
Myeloid diff MLP: inactive; NadD inh: -1

What do the screens show for `NNC(=O)c1ccc(CSc2nc3ccccc3[nH]2)cc1`?
PP1 counter: 2; Myeloid diff MLP: inactive; CTSL1 counter: -3; NadD inh: -4; HCV core dimer: 2; PP5 inh: 1; Myeloid diff: inactive; GFP autofluor: 0

How did CCOC(=O)c1c(NC(=O)CNCCOC)sc2c1CCCC2 do in these assays?
PP1 counter: 3; Myeloid diff MLP: inactive; CTSL1 counter: 2; NadD inh: -5; HCV core dimer: -1; PP5 inh: 1; Myeloid diff: inactive; GFP autofluor: 0
